Measured values published in ChEMBL document CHEMBL3853323, “Small Antimicrobial Agents Based on Acylated Reduced Amide Scaffold” (J Med Chem, 2016).
In brackets after ≈: the same amount, converted by molar mass. Activity calls are given as the source filed them. No cut-off for these calls is given here.

Experiments:
Acinetobacter baumannii [1] = assay: Inhibition of biofilm formation in Acinetobacter baumannii at 0.6 ug/ml incubated overnight by crystal violet staining based assay; type: functional
Method in brief: (§1)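 Overnight culture diluted 1:100 into 10% MHII broth, incubated with compound overnight at 37 °C. Growth read at OD600, then biomass stained with crystal violet; CV OD divided by growth OD and normalized to untreated control. Triplicate, mean ± STDEV.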

[2] = Selectivity ratio of IC50 for human HK2 cells to MIC for methicillin-resistant Staphylococcus aureus ATCC 33591; type: ADME, cell-based
Acinetobacter baumannii [3] = assay: Inhibition of biofilm formation in Acinetobacter baumannii at 2 ug/ml incubated overnight by crystal violet staining based assay; type: functional; method in brief: as §1
Staphylococcus aureus [4] = assay: Antibacterial activity against methicillin-resistant Staphylococcus aureus ATCC 33591 after 16 to 20 hrs by two fold serial dilution method; type: functional
Method in brief: (§2)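 Broth MIC: the lowest concentration giving complete growth inhibition after 20 h. Run at least three times, in duplicate each time.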

[5] = Selectivity ratio of IC50 for human K562 cells to MIC for methicillin-resistant Staphylococcus aureus ATCC 33591; type: ADME, cell-based
Staphylococcus aureus [6] = assay: Bactericidal activity against methicillin-resistant Staphylococcus aureus ATCC 33591 at 25 to 50 ug/ml for 10 mins to 2 hrs by time kill assay; type: functional
Method in brief: (§3)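 MRSA grown to mid-log in TSB was diluted to 10^6 CFU/mL. […] Samples were diluted 10^2–10^4-fold and plated on TSB agar. CFU were counted after overnight incubation at 37 °C and plotted against time.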

Staphylococcus aureus [7] = assay: Antibacterial activity against methicillin-resistant Staphylococcus aureus induced ventilator-associated pneumonia bearing Wistar rat model assessed as reduction in lung infiltrated proinflammatory cells at 10 mg/kg, iv measured after 1 to 3 days by hematoxylin and eosin staining based light microscopy; type: functional, organism-based
Method in brief: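 Male Wistar rats (6‒8 weeks, ~200 g) were fasted at least 12 h and given urethane 1 g/kg i.p. Pneumonia was induced by slow intratracheal injection of 100 μL PBS with 2×10^5 CFU/mL MRSA under mechanical ventilation. Compound was given at 10 mg/kg i.v. via tail vein. H&E-stained lung sections were scored for neutrophil infiltration and alveolar integrity over time, five random sections each.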

Pseudomonas aeruginosa = assay: Antibacterial activity against Pseudomonas aeruginosa ATCC 27853 after 16 to 20 hrs by two fold serial dilution method; type: functional
Method in brief: (§4)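 MIC as lowest concentration giving complete inhibition of growth after 20 h; at least three independent experiments, each in duplicate.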

Staphylococcus aureus [8] = assay: Bactericidal activity against methicillin-resistant Staphylococcus aureus ATCC 33591 for 10 mins to 2 hrs by time kill assay; type: functional; method in brief: as §3
Enterococcus faecalis = assay: Antibacterial activity against vancomycin resistant Enterococcus faecalis ATCC 700802 after 16 to 20 hrs by two fold serial dilution method; type: functional; method in brief: as §2
[9] = Cytotoxicity against human HK2 cells assessed as cell viability after 24 hrs by MTT assay; type: toxicity, cell-based, HK-2
Method in brief: (§5)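 Cells seeded at 5×10^4 per well and left 12 h, then exposed 24 h to compound at 100, 50, 25, 12.5 or 6.25 μg/mL diluted in medium. Medium replaced, MTT added for 4 h, solubilized 12 h at 37 °C, A550 read; viability % = (A − Ablank)/(Acontrol − Ablank) × 100. Run at least three times.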

Staphylococcus aureus [10] = assay: Bactericidal activity against methicillin-resistant Staphylococcus aureus ATCC 33591 assessed as disruption of bacterial membrane at 25 ug/ml after 2 hrs by DAPI staining based fluorescence microscopy; type: functional
Method in brief: (§6)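 Mid-log MRSA was exposed to compound at 37 °C for 2 h, pelleted and washed three times in PBS. Cells were stained sequentially with PI (5 µg/mL) and DAPI (10 µg/mL), 15 min each on ice in the dark. Imaged with a 100× oil objective; DAPI channel 460 nm, PI channel 620 nm.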

[11] = tested on: Staphylococcus epidermidis; assay: Antibacterial activity against methicillin-resistant Staphylococcus epidermidis RP62A after 16 to 20 hrs by two fold serial dilution method; type: functional; method in brief: as §2
[12] = Cytotoxicity against human K562 cells assessed as cell viability after 24 hrs by MTT assay; type: toxicity, cell-based; method in brief: as §5
Rattus norvegicus = assay: Antiinflammatory activity in methicillin-resistant Staphylococcus aureus induced ventilator-associated pneumonia bearing Wistar rat model assessed as reduction in TNF-alpha levels in bronchoalveolar lavage fluid at 10 mg/kg, iv measured after 1 to 3 days by ELISA; type: functional, organism-based
Method in brief: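 Same MRSA pneumonia rat model with 10 mg/kg i.v. tail-vein dosing. Rats were sacrificed and exsanguinated. Lungs were lavaged through a tracheal needle with 1 mL sterile PBS for six cycles. Specimens were homogenized and TNF-α was measured by ELISA.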

Escherichia coli [13] = assay: Inhibition of biofilm formation in Escherichia coli ATCC 25922 at 2 ug/ml incubated overnight by crystal violet staining based assay; type: functional; method in brief: as §1
Klebsiella pneumoniae = assay: Antibacterial activity against Klebsiella pneumoniae ATCC 13383 after 16 to 20 hrs by two fold serial dilution method; type: functional; method in brief: as §4
Escherichia coli [14] = assay: Inhibition of biofilm formation in Escherichia coli ATCC 25922 at 0.6 ug/ml incubated overnight by crystal violet staining based assay; type: functional; method in brief: as §1
[15] = Hemolytic activity in human RBC after 1 hr; type: ADME, cell-based, Erythrocyte; conditions: human red blood cells
Method in brief: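 Fresh K2EDTA human RBCs, PBS-washed, as 5% v/v suspension mixed 1:1 with compound dilutions, 37 °C for 1 h. Supernatant after centrifugation diluted in PBS, A540 read. % hemolysis relative to 2% Triton X-100 (positive) and PBS (negative). At least three runs, each in duplicate.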

Escherichia coli [16] = assay: Antibacterial activity against Escherichia coli ATCC 25922 after 16 to 20 hrs by two fold serial dilution method; type: functional; method in brief: as §4
Staphylococcus aureus [17] = assay: Antibacterial activity against methicillin-resistant Staphylococcus aureus ATCC 33591 at 0.5 times MIC after 14 passages; type: functional
Method in brief: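 Resistance passaging: the starting MIC was measured as in the MIC assay. Bacteria from the 1/2 MIC well seeded the next day's assay. Repeated daily for 14 passages.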

Staphylococcus aureus [18] = assay: Bactericidal activity against methicillin-resistant Staphylococcus aureus ATCC 33591 assessed as disruption of bacterial membrane at 25 ug/ml after 2 hrs by propidium iodide staining based fluorescence microscopy; type: functional; method in brief: as §6

## NCCCC[C@H](N)C(=O)N[C@@H](Cc1ccccc1)CN(CC(=O)NCC12CC3CC(CC(C3)C1)C2)C(=O)CC12CC3CC(CC(C3)C1)C2
Acinetobacter baumannii [1]
  inhibition at 0.6 µg/mL: > 50%
[2]
  selectivity ratio: > 50
Acinetobacter baumannii [3]
  inhibition: Active
Staphylococcus aureus [4]
  MIC: 1.56 µg/mL (≈ 2.36 µM)
[5]
  selectivity ratio: > 50
Staphylococcus aureus [6]
  Activity: Active
Staphylococcus aureus [7]
  Activity: Active
Pseudomonas aeruginosa
  MIC: 6.25 µg/mL (≈ 9.47 µM)
Staphylococcus aureus [8]
  Activity: Dose-dependent effect
Enterococcus faecalis
  MIC: 6.25 µg/mL (≈ 9.47 µM)
[9]
  IC50 at 24 h: 86.3 µg/mL (≈ 131 µM)
Staphylococcus aureus [10]
  Activity: Active
[11]
  MIC: 3.12 µg/mL (≈ 4.73 µM)
[12]
  IC50 at 24 h: 83.2 µg/mL (≈ 126 µM)
Rattus norvegicus
  Activity: Active
Escherichia coli [13]
  inhibition: Active
Klebsiella pneumoniae
  MIC: 6.25 µg/mL (≈ 9.47 µM)
Escherichia coli [14]
  inhibition at 0.6 µg/mL: > 50%
[15]
  HC50 at 1 h: 85 µg/mL
Escherichia coli [16]
  MIC: 3.12 µg/mL (≈ 4.73 µM)
Staphylococcus aureus [17]
  Activity: Active
Staphylococcus aureus [18]
  Activity: Active
